Assay outcomes: PubChem, Broad Institute
Sampled rows, rich in hits. Any-hit rate of the full collection: about 2.4%.
Cneo AK release – causes C. neoformans cell lysis. lysis activity, % at 15 µM. adenylate kinase release luminescence, 4 h; normalised: neutral wells 0, clomiphene wells 100. 360,000 compounds, 0.2% hits;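 active means mean lysis activity across replicates of at least 80%, whatever share of replicates individually reach that level; inactive means mean lysis activity below 80%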
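Test system: log-phase Cryptococcus neoformans yeast cells. Input: 5 × 10^6 yeast cells/mL. Medium: fresh YPD growth medium. Doses: single dose. Incubation: static 4 h at 37 °C with compound, 1 h detection. Measured by: luminescent adenylate kinase detection reagent. Read-out: signal increase indicating cell lysis. Benchmarks: Clomiphene.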
HIV Env fusion – blocks HIV Env-driven cell-cell fusion; AID 651610; inhibition, % at 12.3 µM; 360,000 compounds, 1.1% hits; HeLa-JRFL Env/CEM21 cell fusion, luciferase;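 active means mean replicate inhibition score of at least 50 and every replicate individually at or above 50; inconclusive means only one of the two criteria met; inactive means mean below 50 and not all replicates reaching 50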;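 further: 0% = plate neutral controls and 100% = maraviroc near 300 nM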
Rtt109 HAT inh – blocks Candida albicans Rtt109/Vps75 acetyltransferase activity; purified Rtt109/Vps75, ThioGlo CoA-SH fluorescence, 4 h; Q5AAJ8; AID 540336; inhibition, % at 34.9 µM; 330,000 compounds, 0.16% hits;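 active means inhibition of at least 50% in every replicate; inconclusive means best replicate reaches 50% inhibition but some replicates fall short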
Target sequence (Q5AAJ8 whole entry, looked up): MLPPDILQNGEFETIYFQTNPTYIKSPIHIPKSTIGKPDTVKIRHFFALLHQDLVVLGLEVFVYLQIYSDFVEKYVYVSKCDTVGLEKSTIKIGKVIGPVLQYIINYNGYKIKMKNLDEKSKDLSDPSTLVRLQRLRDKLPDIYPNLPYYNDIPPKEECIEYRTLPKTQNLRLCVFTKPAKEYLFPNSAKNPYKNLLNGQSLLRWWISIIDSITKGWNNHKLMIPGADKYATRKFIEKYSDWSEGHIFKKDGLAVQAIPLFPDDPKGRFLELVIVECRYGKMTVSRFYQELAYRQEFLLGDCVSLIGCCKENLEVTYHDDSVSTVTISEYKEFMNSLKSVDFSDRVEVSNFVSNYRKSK
miR122 inh – blocks miR-122 activity in Huh7 sensor cells; Huh7 miR-122 Renilla luciferase sensor, 48 h; neutral wells = 0, positive control = 100; AID 602342; 340,000 compounds, 0.3% hits; activation (reporter increase), % at 12.5 µM;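 active means mean replicate activation score at least 90 and every replicate individually at or above 90; inconclusive means only one of the two criteria met; inactive means neither criterion met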;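 further: higher luciferase means less miR-122 activity so hits act as miR-122 inhibitors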
dFosB activator – enhances mouse delta FosB homodimer DNA binding. P13346. purified delta FosB, TAMRA-CDK5 oligo fluorescence polarization; percent of positive-control signal above neutral wells. activation, % at 25 µM. 340,000 compounds, 0.99% hits. AID 493131;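 active means mean activation above about 17%, with every replicate also reaching it, limit read from the data, passing the limit was not always enough; inconclusive means only one of the two conditions met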
Target sequence (P13346 whole entry, looked up): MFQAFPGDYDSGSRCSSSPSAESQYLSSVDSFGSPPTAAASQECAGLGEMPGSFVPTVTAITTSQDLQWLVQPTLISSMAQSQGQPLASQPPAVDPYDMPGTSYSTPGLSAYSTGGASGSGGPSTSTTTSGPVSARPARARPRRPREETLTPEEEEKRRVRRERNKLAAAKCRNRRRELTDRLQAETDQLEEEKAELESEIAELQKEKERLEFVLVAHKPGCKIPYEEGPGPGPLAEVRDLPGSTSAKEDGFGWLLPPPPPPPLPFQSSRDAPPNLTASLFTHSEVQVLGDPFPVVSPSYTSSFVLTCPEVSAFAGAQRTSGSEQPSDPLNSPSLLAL
GSIS activator – primary screen for activators of insulin secretion dependent on glucose, INS-1E cells, GLuc reporter luminescence; INS-1E GLuc reporter insulin secretion, 2-3 h; activation, % at 16.6 µM; 370,000 compounds, 0.61% hits; AID 743287;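 active means lowest replicate activation of at least 40%, so every replicate reaches that level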;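 further: 0% = median of neutral control wells and 100% = median of IBMX positive control wells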
* hit, by the source's call; u = inconclusive; x = no result shown; [ ] = remark or other dose.

SMILES	Cneo AK release	HIV Env fusion	Rtt109 HAT inh	miR122 inh	dFosB activator	GSIS activator
COc1ccc(C(=O)N=C2CCC(C#N)=C3c4cc(OC)c(OC)cc4CCN23)cc1	x	2	-3	x	5	109*
C[C@@H]1CN([C@H](C)CO)C(=O)c2cccc(NS(=O)(=O)c3cn(C)cn3)c2O[C@H]1CN(C)C(=O)NC1CCCCC1	-1	x	x	0[16.7 µM]	x	1
CN(Cc1ccc(OCC(O)CN(C)Cc2ccccc2)cc1)Cc1nccn1C (stereo not given)	-3	-13	24	0	-6	47*
Cc1ccccc1OCC(=O)Nc1cccc(Cl)c1C	3	-17	-7	1	4	-5
Cc1ccc(C(=O)NCC(=O)OCC(=O)NC(C)C2CC3CCC2C3)cc1 (stereo not given)	0	-2	51*	3	-7	-23
Cc1onc(-c2ccccc2)c1C(=O)Nc1sc2c(c1C#N)CCC2	-2	67*	19	7	-9	-45
N=C1/C(=C/c2cccn2Cc2ccc(Cl)cc2)C(=O)N=C2SC=CN12	x	63*	5	x	9	148*
CCOc1ccccc1CNC(=O)CCn1ccc2cc(S(=O)(=O)N3CCCCC3)ccc21	-1	62*	4	20	-8	9
Cc1cc(C)nc(Sc2nc(Cl)nc(N(c3ccccc3)c3ccccc3)n2)n1	-1	14	79*	-2	0	14
COc1ccc(Br)cc1CNC(=O)Nc1cccs1	0	5	2	106*	-6	x
CCN(CC)C(=O)CSC(Nc1ccc(F)cc1)=C(C#N)C#N	0	-7	0	16	4	x
CN1C(=O)[C@@](O)(CC(=O)c2ccccc2)c2cc(Br)ccc21	x	6	x	x	x	7
CN(C)C(=O)CCCc1nc(-c2ccc(Cl)cc2)no1	-1	55*	-4	x	-7	-3
CCNc1nc(NCC)nc(N/N=C/c2ccc(O)c(O)c2)n1	x	-2	11	x	3	8
CN(Cc1c(C(=O)N/N=C/c2ccccc2O)nnn1-c1nonc1N)C1CCCCC1	2	-2	x	10	x	518*
Brc1ccc(-c2ccc(/C=N/Nc3nc4ccccc4[nH]3)o2)cc1	-4	-152	-17	13	39*	1
C[C@@H]1CN([C@@H](C)CO)C(=O)c2cccc(N(C)C)c2O[C@H]1CN(C)C(=O)NC1CCCCC1	-1	-21[16.7 µM]	x	7[16.7 µM]	x	-11
CCCN1[C@H](C(=O)N[C@@H](C)c2ccccc2)[C@@H](CO)[C@@H]2Cn3c(ccc(-c4cccc(F)c4)c3=O)[C@@H]21	-2	64*[16.7 µM]	x	x	x	-14
CO[C@H]1CN(C)C(=O)c2ccc(NC(=O)Nc3cccc(F)c3)cc2OC[C@@H](C)N(C(C)=O)C[C@H]1C	1	65*[16.7 µM]	x	x	x	-8
O=C(Cc1cccnc1)N1CC(=O)N2[C@H](C1)[C@@H](c1ccc(-c3cccc(F)c3)cc1)[C@@H]2CO	x	x	x	x	x	7
COc1ccc(CN(C)C[C@H]2OCCCC[C@@H](C)Oc3ccc(N(C)C)cc3C(=O)N([C@@H](C)CO)C[C@@H]2C)cc1	-3	-93[16.7 µM]	x	-6[16.7 µM]	x	-14
Cc1cc(C)c2c(c1)/C(=N/NC(=S)Nc1ccc(F)cc1)CCC2	-7	-41	-13	-3	31*	x
COc1cccc2c1Oc1ncccc1N(C(=O)CCC(=O)NCc1ccc(F)cc1)C2	-5	-1	51*	-6	-10	3
COC(=O)C[C@H]1CC[C@H]2[C@@H](COc3ccc(NC(=O)c4cccs4)cc3C(=O)N2C)O1	x	x	x	x	x	0
COc1cc(C2NC(=O)C(C#N)=C(S)N2c2ccccc2)ccc1OC(C)C (stereo not given)	0	x	122*	-6	-17	x
SMILES	Cneo AK release	HIV Env fusion	Rtt109 HAT inh	miR122 inh	dFosB activator	GSIS activator
CO[C@@H]1CN(C)C(=O)c2cc(NS(=O)(=O)c3ccc(C)cc3)ccc2OC[C@@H](C)N(C)C[C@H]1C	1	x	x	-1[16.7 µM]	x	0
O=C(Nc1nc(-c2ccc3ccccc3c2)cs1)C1CCN(S(=O)(=O)c2cccs2)CC1	x	21	-2	x	16	17
Cc1c(NC(=S)N/C(=N/S(=O)(=O)c2ccccc2)c2ccccc2)c(=O)n(-c2ccccc2)n1C	-3	14	-5	3	-7	44*
Cc1ccc(-c2nnc(-c3cccc4ccccc34)o2)cc1	-2	-141	-1	3	-9	17
S=C(NCc1ccncc1)Nc1cc(Cl)cc(Cl)c1	-2	5	-4	103*	1	-16
CCOC(=O)N1CCN(c2ncnc3c2oc2nc(C(C)C)c4c(c23)CCC4)CC1	-4	-17	-9	207*	7	x
O=C1Nc2ccc(Br)cc2/C1=N\N=C\C1=C(N2CCOCC2)C(=C/c2ccccc2)/CC1	3	11	0	x	-2	-16
CC[C@]1(C(=O)OC)[C@H]2C(=O)N(Cc3ccccc3)C(=O)[C@H]2[C@H]2CN=C(SCc3ccc(C)cc3)N21	2	69*	2	-5	-3	-10
COc1ccc(S(=O)(=O)NC(C)C(=O)NCc2ccc3c(c2)OCO3)cc1OC (stereo not given)	0	-2	8	-1	-5	16
C/C=C/c1cnc2c(c1)C(=O)N([C@H](C)CO)C[C@@H](C)[C@@H](CN(C)C(=O)Nc1c(C)noc1C)O2	2	4[16.7 µM]	x	3[16.7 µM]	x	29
O=C(C[C@@H]1CC[C@H]2[C@@H](COC[C@H](O)CN2Cc2nccs2)O1)NCc1ccc(F)cc1	1	-4[16.7 µM]	x	-2[16.7 µM]	x	10
O=C(Nc1nc2ccc(S(=O)(=O)N3CCCC3)cc2s1)C1CCCCC1	1	-12	-2	130*	-13	x
COc1ccc2c3c(n(C)c2c1)[C@H](CO)N(CC1CC1)CC31CCN(C(C)=O)CC1	x	x	x	x	x	16
CO[C@@H]1CN(C)C(=O)c2cc(NS(=O)(=O)c3cccc(C)c3)ccc2OC[C@@H](C)NC[C@H]1C	104*	-39[16.7 µM]	x	29[16.7 µM]	x	2
CC(=O)c1cccc(NS(=O)(=O)c2ccc(N/C=C/C(=O)c3ccc(F)cc3)cc2)c1	x	28	1	x	-2	-31
Cc1ccc(S(=O)(=O)N(C)C[C@H]2Oc3c(cccc3N(C)C)C(=O)N([C@@H](C)CO)C[C@H]2C)cc1	90*	10[16.7 µM]	x	73[16.7 µM]	x	28
COc1ccc(C2CC(c3ccc(OC)c(OC)c3)=NN2C(=O)c2ccccc2)cc1 (stereo not given)	-1	-4	x	-1	-25	67*
CN1C(=O)c2cc(NC(=O)Cc3cccs3)ccc2OC[C@@H]2O[C@@H](CC(=O)NCC3CCCCC3)CC[C@@H]21	-2	x	x	196*[16.7 µM]	x	-6
CCCCCCCCCn1ccc(=N)cc1	-8	79*	3	-19	-11	14
